The values below come from publication PMC6885571 (International Journal of Nanomedicine, 2019).

≈ marks a conversion by molar mass, not a printed value.

A short description of data set [1]: Pharmacokinetic study after intranasal administration. The format is in vivo, Wistar rats. Conditions: rats. In a few lines: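 Wistar rats (200±20 g) anaesthetised with 10% chloral hydrate received 50 µL of formulation through a PE 10 tube inserted 1 cm into the nostril. Orbital blood and tissues taken at 0.083–24 h (11 points). Plasma or tissue homogenate alkalised with 2 mol/L NaOH, extracted with 2 mL ethyl acetate, dried under nitrogen, redissolved in methanol and assayed by HPLC. Parameters calculated by software; mean±SD, n=6.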

The nature of data set [2]: In vitro drug release, dialysis bag in phosphate buffer pH 6.8. The format is physicochemical. Conditions: at 24 h; phosphate buffer pH 6.8, 37 °C. A digest of the protocol: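 Dialysis bag (12–14 kDa cut-off), pre-soaked overnight in medium, held 1 mL of freshly prepared nanoemulsion (5 mg/mL drug). Bag placed in 100 mL phosphate buffer pH 6.8 at 37 °C, shaken at 50 rpm. At set times 4 mL was withdrawn and replaced with fresh medium. HupA measured by HPLC (C18, methanol–water 43:57, 308 nm), plotted as cumulative % released versus time. Drug suspension run under the same sink conditions.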

Data set [3] concerns hCMEC/D3 cells. Nature of the data set: Cellular uptake and transporter/endocytosis inhibition assay. It counts as cell-based, human. Conditions: 30 min pre-incubation with inhibitor. In a few lines:
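hCMEC/D3 cells grown to 90% confluence, then pre-incubated 30 min at 37 °C, 5% CO2 with one inhibitor: verapamil 10 µM, MK571 10 µM, ko143 1 µM, […], aprotinin 200 µg/mL, colchicine 2.5 µM or […]. Nanoemulsion or HupA solution added for 1 h. Cells washed with ice-cold PBS, lysed in 1% Triton X-100, dichloromethane-extracted and analysed by HPLC; mean±SD, n=3.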

Data set [4] concerns nasal mucosa. Nature of the data set: Test for nasal toxicity of NEs. It counts as in vivo, Wistar rats. Conditions: rats, intranasal, 14 consecutive days; mucosa on days 1, 7, 14. A digest of the protocol: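 Male Wistar rats (200 g), four groups of three, dosed intranasally. Groups: saline (negative control), 1% sodium deoxycholate in 50 µL saline (positive control), or one of two nanoemulsions for 14 consecutive days. Nasal mucosa collected after sacrifice on days 1, 7 and 14, fixed 24 h in 10% buffered formalin, dehydrated in ethanol, cleared in xylene and paraffin-embedded. Sections stained with H&E and examined by light microscopy.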

Data set [5] is described as follows: Saturation solubility of HupA in oils, surfactants and co-surfactants. The format is physicochemical. Conditions: thermodynamic from solid. In a few lines: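 Excess HupA added to 0.2 mL vehicle, vortexed 10 min, then kept 24 h at 37±0.5 °C in a shaking water bath. Mixture centrifuged at 6000 rpm for 10 min and supernatant filtered (0.45 µm). 0.1 mL diluted in methanol and dissolved drug quantified by HPLC.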

In general, AUC(0-t) refers to the area under the concentration-time curve up to a stated or last time point. A low value points to less exposure. As usually defined, the Cmax is the maximum level reached in the sampled fluid or tissue. A word on the Tmax: it is the time at which the peak concentration occurs. For `C/C=C1\[C@H]2C=C(C)C[C@]1(N)c1ccc(=O)[nH]c1C2` [HupA Solution], in data set [1] (brain), the “AUC(0-t)” value is 21.507 ng·h/mL, the “AUC(0-∞)” value is 23.765 ng·h/mL, the highest concentration (Cmax) is on record as 13.29 ng/mL and the “MRT(0-t)” value worked out at 1.255 h. For the same compound, in data set [1] (brain), the “MRT(0-∞)” value is recorded as 1.674 h, the T1/2 turned out to be 70.38 min and the Tmax is 15 min. Moreover, in data set [1] (plasma), the “AUC(0-t)” value was 51.188 ng·h/mL, the “AUC(0-∞)” value was 51.378 ng·h/mL, the peak concentration (Cmax) stood at 56.95 ng/mL and the “MRT(0-t)” value stood at 1.153 h. Besides, in data set [1] (plasma), the “MRT(0-∞)” value is given as 1.439 h, the T1/2 is 46.1 min and the time to peak (Tmax) was 15 min. In addition, the drug released in data set [2] is on record as 63%.
With Aprotinin, in data set [3] (then HupA-NE 1 h), the “effect of inhibitor on transport of HupA-NE across the cells” value is on record as “restricted transport”. The “effect of inhibitor on Lf-HupA-NE transport” value in data set [3] (then Lf-HupA-NE 1 h) is listed as “mildly reduced”.
Take `C[C@H](CCC(=O)[O-])[C@H]1CC[C@H]2[C@@H]3CC[C@@H]4C[C@H](O)CC[C@]4(C)[C@H]3C[C@H](O)[C@]12C.[Na+]` [1% deoxycholic acid sodium solution, deoxycholic acid sodium]: the “nasal mucosa toxicity (histology)” value in data set [4] is listed as “extensive damage to the nasal mucosa”.
For orientation: solubility means how much of the substance goes into solution per volume. Consider `C/C=C1\[C@H]2C=C(C)C[C@]1(N)c1ccc(=O)[nH]c1C2` [HupA, Huperzine A], for which the solubility at 24 h in data set [5] (Capryol90, 37 °C, oil or lipid) was 38.33 ± 0.15 mg/mL (≈ 158 mM); in data set [5] (Cremophor EL, 37 °C) it was 34.7 ± 0.09 mg/mL (≈ 143 mM); in data set [5] (Grape seed oil, 37 °C, oil or lipid), 1.96 ± 0.01 mg/mL (≈ 8.09 mM); in data set [5] (L.A.S, 37 °C), 34.96 ± 0.13 mg/mL (≈ 144 mM); in data set [5] (LABRAFIL M 1944 CS, 37 °C, oil or lipid), 19.7 ± 0.24 mg/mL (≈ 81.3 mM); in data set [5] (Labrasol, 37 °C), 102.2 ± 0.65 mg/mL (≈ 422 mM). Further, the solubility at 24 h in data set [5] (PEG400, 37 °C, organic solvent or mixture) was 98.41 ± 0.35 mg/mL (≈ 406 mM); in data set [5] (Plurol Oleique CC 497, 37 °C), 15.5 ± 0.31 mg/mL (≈ 64 mM); in data set [5] (Propanediol, 37 °C, organic solvent or mixture), 65.3 ± 0.91 mg/mL (≈ 270 mM); in data set [5] (Soybean oil, 37 °C, oil or lipid), 2.73 ± 0.07 mg/mL (≈ 11.3 mM); in data set [5] (Span 80, 37 °C) it was 13.35 ± 0.12 mg/mL (≈ 55.1 mM); in data set [5] (Tween 80, 37 °C) it was 21 ± 0.45 mg/mL (≈ 86.8 mM). Also, the concentration in solution in data set [5] (isopropyl myristate (IPM), 37 °C, oil or lipid) (solubility at 24 h) came to 2.43 ± 0.01 mg/mL (≈ 10 mM).
